Records with an inconclusive call do not appear.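 The calls were made as follows, unless noted: active = viability at or below 27.92% in each of two runs, the all-compound median minus 4 SD; inconclusive = no clear call, values can overlap the other calls; inactive = the rest.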
What was measured:
[1] = S. cerevisiae growth inhibition in permissive medium (OD615), pilot counter-assay for S. cerevisiae lifespan shortening project, permissive growth control (AID 705;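 active = growth inhibition above 25% in both replicates, a cutoff set 3 SD above the mean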); details: OD615, 24 h, at 10 µM, hits give high values
How it was run: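 System: S. cerevisiae with engineered DeaD lifespan system. Medium: SC raffinose/galactose permissive medium. Doses: single compound dose of 10 µM, 0.25% DMSO final. Schedule: 24 h exposure, 30 °C. Measured by: OD615 turbidity read. Read-out: growth inhibition.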

[2] = S. cerevisiae growth inhibition in restrictive medium, OD615, pilot screen, restrictive growth control, yeast lifespan reduction project (AID 706;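 active = growth inhibition above a set limit, 3 SD over mean compound inhibition, in both replicates, cut at about 43% in these data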;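 also: modified DeaD lifespan yeast strain shifted to restrictive glucose medium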); details: OD615, 48 h, at 10 µM, hits give high values
How it was run: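 Assay system – genetically modified Saccharomyces cerevisiae, DeaD replicative lifespan assay strain · Medium – CSMM-D glucose medium · Doses – 10 µM compound, 0.25% DMSO · Times – 4 h pre-incubation, 48 h exposure at 30 °C · Signal – optical density at 615 nm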

[3] = doxorubicin toxicity protection in MRP-1 cells – H69AR cells, CellTiter-Glo, duplicate, MRP-1 activator project, pilot screen (AID 807;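 active = viability increase at or above a cutoff of the median across tested compounds plus 3 SD, cut at about 8.5% in these data, passing the limit was not always enough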;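 also: compound pretreatment 18-22 h then 72 h combined with doxorubicin; 0% = doxorubicin alone and 100% = vehicle without doxorubicin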); details: H69AR viability with doxorubicin, CellTiter-Glo luminescence; at 10 µM; hits give high values
[4] = viability of HCT116 without oncogenic beta-catenin – human colon tumor cells, pilot screen (AID 823;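 active = cell viability at or below a set limit in both duplicate runs, the limit being the all-compound median minus 4 SD, cut at about 23% in these data, passing the limit was not always enough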;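 also: 0% = wells killed by 20 µM Hyamine and 100% = untreated DMSO cell wells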); details: HCT116 beta-catenin knockout viability, CellTiter-Glo, 60 h; at 10 µM; hits give low values
[5] = viability of PTEN-null HCT116 cells – cell-based, HCT116 clonal line, CellTiter-Glo, pilot screen (AID 824); details: HCT116 PTEN-deleted viability, 60 h, at 10 µM, hits give low values;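 also: 0% = 20 µM Hyamine control and 100% = vehicle cell control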
[6] = RAM pathway blockade in budding yeast – dse1pr::URA3 reporter, 5-FOA selection, pilot screen (AID 869;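 active = inhibition over a set limit, the all-compound mean plus 3 SD, in both replicate runs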;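 also: 0% = DMSO wells with no growth and 100% = 10 µM 1-NA-PP1 with full growth; RAM network block rescues cells from 5-FOA so hits raise OD615 growth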); details: S. cerevisiae dse1pr::URA3 5-FOA growth, OD615, 2 d; at 10 µM; hits give high values; strain carries analog-sensitive mutant Cbk1 kinase
[7] = RAM signaling pathway blockade in yeast – S. cerevisiae, Pdr1DBD-CYC8 efflux-inhibited sensitized strain, primary screen (AID 1298;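 active = RAM network inhibition above 8.4% in each of two replicates, 3 SD over the compound average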;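 also: 0% = DMSO untreated cells without growth and 100% = 10 µM 1-NA-PP1 full growth; higher means more yeast growth rescued from 5-FOA killing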); details: S. cerevisiae cbk1-as DSE1-URA3 strain, 5-FOA growth OD615, 2 d; at 50 µM; hits give high values

O=C(C1CCC(=O)N1Cc1cccnc1)N1CCN(c2ccc(F)cc2)CC1 (configuration not stated)
inactive: growth inhibition [1] -0.085% | growth inhibition [2] -9.05% | viability increase [3] -2.73% | viability [4] 90.1% | viability [5] 88.4% | inhibition [6] 0.585% | RAM network inhibition [7] 5.89%

CCN1CCN(Cc2nc3c(c(=O)n(C)c(=O)n3C)n2Cc2ccc(Cl)cc2Cl)CC1
inactive: growth inhibition [1] -9.72% | growth inhibition [2] -16.2% | viability increase [3] -3.62% | viability [4] 99.1% | viability [5] 98.8% | inhibition [6] 0.615% | RAM network inhibition [7] 1.52%

O=C(Nc1ccc(Br)cc1F)C1CCCN(S(=O)(=O)c2cnc[nH]2)C1 (configuration not stated)
inactive: growth inhibition [1] 2.29% | growth inhibition [2] -10.9% | viability increase [3] 2.99% | viability [4] 92.2% | viability [5] 98% | inhibition [6] 0.905% | RAM network inhibition [7] 5.06%

Cc1cc(NC(=O)CSc2nc3c([nH]c4ccccc43)c(=O)n2-c2cccc(C(F)(F)F)c2)no1
inactive: growth inhibition [1] -8.72% | growth inhibition [2] -3.21% | viability increase [3] -4.01% | viability [4] 75.1% | viability [5] 66.7% | inhibition [6] 2.41% | RAM network inhibition [7] 1.08%

O=C(CS(=O)(=O)c1cn(Cc2ccccc2Cl)c2ccccc12)N1CCOCC1
inactive: growth inhibition [1] -3.44% | growth inhibition [2] 2.78% | viability increase [3] -4.39% | viability [4] 79% | viability [5] 76% | inhibition [6] 3.23% | RAM network inhibition [7] 5.08%

c1ccc2c(c1)CCN(c1nc3ccccc3n3cnnc13)C2
inactive: growth inhibition [1] -1.93% | growth inhibition [2] 10.2% | viability increase [3] -8.63% | viability [4] 65.1% | viability [5] 68.9% | inhibition [6] 0.5% | RAM network inhibition [7] -0.31%

COCCNC(=O)CN1C(=O)CC(C)(C)S(=O)(=O)c2ccccc21
inactive: growth inhibition [1] -2.02% | growth inhibition [2] -10.2% | viability increase [3] 1.42% | viability [4] 109% | viability [5] 101% | inhibition [6] 0.31% | RAM network inhibition [7] -0.36%

O=C(CCn1c(=O)oc2ccccc21)NCCCN1CCCC1=O
inactive: growth inhibition [1] 4.51% | growth inhibition [2] 0.85% | viability increase [3] 1.26% | viability [4] 107% | viability [5] 98.5% | inhibition [6] 1.01% | RAM network inhibition [7] 0.46%

CC(=O)N(CCCN(C)C)CCC(C)CCC=C(C)C (configuration not stated)
inactive: growth inhibition [1] -7.18% | growth inhibition [2] -5.88% | viability increase [3] -2.93% | viability [4] 94.1% | viability [5] 92.7% | inhibition [6] 0.41% | RAM network inhibition [7] 3.84%

CC1Cc2ccccc2N1C(=O)C1CCCN(S(=O)(=O)c2cccc3cccnc23)C1 (configuration not stated)
inactive: growth inhibition [1] -6.46% | growth inhibition [2] -11% | viability increase [3] -5.48% | viability [4] 67.9% | viability [5] 62.2% | inhibition [6] 2.08% | RAM network inhibition [7] 7.93%

Cc1ccc(-c2nc3ncccc3o2)cc1NC(=O)Cc1ccc(Cl)cc1
inactive: growth inhibition [1] -17.4% | growth inhibition [2] -10.8% | viability increase [3] -4.9% | viability [4] 81.8% | viability [5] 82.9% | inhibition [6] 2.07% | RAM network inhibition [7] 1.75%

Cc1ccc(Cl)cc1NC(=O)COC(=O)C1CCCC1
inactive: growth inhibition [1] -22% | growth inhibition [2] -14.1% | viability increase [3] -0.05% | viability [4] 99.1% | viability [5] 94.4% | inhibition [6] 1.32% | RAM network inhibition [7] 1.69%

COC(=O)C1CCN(C(=O)c2ccc(Cl)c(S(=O)(=O)NCc3cccnc3)c2)CC1
inactive: growth inhibition [1] -4.88% | growth inhibition [2] -18.5% | viability increase [3] 0.87% | viability [4] 101% | viability [5] 102% | inhibition [6] 1.32% | RAM network inhibition [7] 2.3%

Cc1cc(N2CCN(C(=O)c3ccco3)CC2)n2nc(C)nc2n1
inactive: growth inhibition [1] -6.63% | growth inhibition [2] 5.6% | viability increase [3] -3.61% | viability [4] 95.5% | viability [5] 98.2% | inhibition [6] 0.95% | RAM network inhibition [7] -0.63%

Clc1ccc(NCn2cncn2)nc1
inactive: growth inhibition [1] 12.6% | growth inhibition [2] 7.94% | viability increase [3] -1.55% | viability [4] 96.5% | viability [5] 93.5% | inhibition [6] 2.67% | RAM network inhibition [7] 3.18%

O=C(CSc1ccccn1)c1ccc(F)cc1
inactive: growth inhibition [1] 10.7% | growth inhibition [2] 17.6% | viability increase [3] -0.02% | viability [4] 100% | viability [5] 102% | inhibition [6] 2.88% | RAM network inhibition [7] 1.72%

CCN(CC)Cc1c[nH]c2c(C(=O)OC)cccc12
inactive: growth inhibition [1] -11.4% | growth inhibition [2] -23.5% | viability increase [3] -4.51% | viability [4] 101% | viability [5] 94.9% | inhibition [6] 2% | RAM network inhibition [7] -1.31%

NC(=O)CSc1ncc(-c2ccccc2)[nH]1
inactive: growth inhibition [1] -4.49% | growth inhibition [2] -3.75% | viability increase [3] -3.58% | viability [4] 101% | viability [5] 93.7% | inhibition [6] 0.715% | RAM network inhibition [7] 4.43%

COc1cccc(N2CCN(C(=O)CN(C)S(=O)(=O)c3ccc4c(c3)CCC(=O)N4)CC2)c1
inactive: growth inhibition [1] -2.86% | growth inhibition [2] -13.8% | viability increase [3] -2.87% | viability [4] 87.6% | viability [5] 85.5% | inhibition [6] 0.59% | RAM network inhibition [7] 7.09%

COc1cccc(NC(=O)c2nnn(CCc3ccccc3)c2N)c1
inactive: growth inhibition [1] -1.48% | growth inhibition [2] 0.3% | viability increase [3] -6.11% | viability [4] 65.9% | viability [5] 50.7% | inhibition [6] 2.52% | RAM network inhibition [7] 0.72%

COc1ccc(-c2nnc3ccc(SCC(=O)N4CCCCC4)nn23)cc1OC
inactive: growth inhibition [1] 3.98% | growth inhibition [2] 18.9% | viability increase [3] -4.61% | viability [4] 98.3% | viability [5] 98.9% | inhibition [6] 0.24% | RAM network inhibition [7] 2.36%

COc1ccc(CCN=C2SCC(=O)N2C)cc1OC
inactive: growth inhibition [1] 3.32% | growth inhibition [2] 1.86% | viability increase [3] -0.79% | viability [4] 102% | viability [5] 97% | inhibition [6] 2.14% | RAM network inhibition [7] 6.13%

CN(C)c1nc2c(c(=O)[nH]c(=O)n2C)n1Cc1ccc(F)cc1
inactive: growth inhibition [1] -2.72% | growth inhibition [2] 6.59% | viability increase [3] -0.31% | viability [4] 107% | viability [5] 100% | inhibition [6] 1.74% | RAM network inhibition [7] 2.1%

CCN1CCN(CC(=O)NC2CCCCC2)C(=O)C1=O
inactive: growth inhibition [1] -14.6% | growth inhibition [2] -12.4% | viability increase [3] -0.83% | viability [4] 96.1% | viability [5] 96.3% | inhibition [6] 0.89% | RAM network inhibition [7] 2.42%

COc1cc(NC(=O)COc2ccc(F)cc2)nc(OC)n1
inactive: growth inhibition [1] -2.6% | growth inhibition [2] 11.7% | viability increase [3] -3.92% | viability [4] 101% | viability [5] 101% | inhibition [6] 1.72% | RAM network inhibition [7] 1.08%

Cn1c(=O)c2cc(S(=O)(=O)NC(C(=O)NCc3cccnc3)c3ccccc3)ccc2n(C)c1=O (configuration not stated)
inactive: growth inhibition [1] -17% | growth inhibition [2] -18.3% | viability increase [3] -1.54% | viability [4] 91.2% | viability [5] 94.2% | inhibition [6] 1.32% | RAM network inhibition [7] 1.81%

CCOC(=O)c1ccccc1NC(=O)CN(c1ccccc1OCC)S(C)(=O)=O
inactive: growth inhibition [1] 2.85% | growth inhibition [2] 1.95% | viability increase [3] -1.57% | viability [4] 96.4% | viability [5] 98% | inhibition [6] 1.1% | RAM network inhibition [7] 2.46%

Cc1ccc(NC(=O)CSc2nnc(-c3ccncc3)n2N)cc1C
inactive: growth inhibition [1] -4.62% | growth inhibition [2] -3.02% | viability increase [3] -2.83% | viability [4] 97.8% | viability [5] 98.3% | inhibition [6] 1.71% | RAM network inhibition [7] 2.23%

COc1ccc(C(=O)Oc2ccc3c(c2)OCO3)cc1OC
inactive: growth inhibition [1] -6.54% | growth inhibition [2] -4.45% | viability increase [3] -0.06% | viability [4] 85.9% | viability [5] 100% | inhibition [6] 1.68% | RAM network inhibition [7] 3.32%

Cc1ccc(C2CC(c3ccccc3)n3ncnc3N2)cc1 (configuration not stated)
inactive: growth inhibition [1] 1.32% | growth inhibition [2] 6.08% | viability increase [3] 1.68% | viability [4] 99.9% | viability [5] 98.8% | inhibition [6] 0.06% | RAM network inhibition [7] 1.8%

Cc1nc2ccc(S(=O)(=O)NC(C(=O)N3CCCCCC3)C(C)C)cc2s1 (configuration not stated)
inactive: growth inhibition [1] -11.3% | growth inhibition [2] -4.58% | viability increase [3] -1.12% | viability [4] 97.5% | viability [5] 87.8% | inhibition [6] 2.01% | RAM network inhibition [7] 2.77%

CCOC(=O)C1C(c2cccc(Cl)c2Cl)NC(=O)NC1(O)C(F)(F)F (configuration not stated)
inactive: growth inhibition [1] -5.62% | growth inhibition [2] -7.31% | viability increase [3] -2.19% | viability [4] 94.8% | viability [5] 96.9% | inhibition [6] 1.15% | RAM network inhibition [7] 7.71%

O=S(=O)(c1cccc2cccnc12)N1CCN(Cc2ccc3c(c2)OCO3)CC1
inactive: growth inhibition [1] -7.45% | growth inhibition [2] -17.5% | viability increase [3] -0.35% | viability [4] 84.3% | viability [5] 92.2% | inhibition [6] 1.28% | RAM network inhibition [7] 0.52%

CCOC(=O)Cn1c(=NC(=O)CSC(C)=O)sc2ccccc21
inactive: growth inhibition [1] 0% | growth inhibition [2] 8.74% | viability increase [3] -4.54% | viability [4] 105% | viability [5] 106% | inhibition [6] 0.465% | RAM network inhibition [7] 4.02%

O=C(Cn1cc2c(n1)CCCC2)NCc1cccnc1
inactive: growth inhibition [1] -1.72% | growth inhibition [2] -0.58% | viability increase [3] -0.86% | viability [4] 102% | viability [5] 101% | inhibition [6] 3.13% | RAM network inhibition [7] 3.68%

COc1ccc(-c2nc(C#N)c(NCCN(C)C)o2)cc1
inactive: growth inhibition [1] -5.38% | growth inhibition [2] -5.11% | viability increase [3] -0.95% | viability [4] 101% | viability [5] 97.5% | inhibition [6] 0.355% | RAM network inhibition [7] 3.09%

— PubChem BioAssay
